This note sets out measurements from ChEMBL document CHEMBL4028865, “Targeted Polypharmacology: Discovery of a Highly Potent Non-Hydroxamate Dual Matrix Metalloproteinase (MMP)-10/-13 Inhibitor” (J Med Chem, 2017).

Assay [1] deals with T1, Stromelysin-2 (Homo sapiens, UniProt P09238). Nature of the assay: Inhibition of MMP10 (unknown origin) assessed as residual activity at 10 uM using (5-FAM/QX) FRET peptide as substrate by fluorescence assay relative to control. The method, boiled down: (§1)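 Residual enzyme activity read at a single 10 μM inhibitor concentration, in duplicate. Fluorescence assay on cleavage of the QXL520/5-FAM FRET peptide. Buffer was 50 mM HEPES pH 7.5 with 10 mM CaCl₂, 0.01% Brij-35 and 0.1 mg/ml BSA. GM6001 served as control inhibitor. Same assay system as the IC50 determinations.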
Target sequence in this assay (P09238 99-476 limits assumed): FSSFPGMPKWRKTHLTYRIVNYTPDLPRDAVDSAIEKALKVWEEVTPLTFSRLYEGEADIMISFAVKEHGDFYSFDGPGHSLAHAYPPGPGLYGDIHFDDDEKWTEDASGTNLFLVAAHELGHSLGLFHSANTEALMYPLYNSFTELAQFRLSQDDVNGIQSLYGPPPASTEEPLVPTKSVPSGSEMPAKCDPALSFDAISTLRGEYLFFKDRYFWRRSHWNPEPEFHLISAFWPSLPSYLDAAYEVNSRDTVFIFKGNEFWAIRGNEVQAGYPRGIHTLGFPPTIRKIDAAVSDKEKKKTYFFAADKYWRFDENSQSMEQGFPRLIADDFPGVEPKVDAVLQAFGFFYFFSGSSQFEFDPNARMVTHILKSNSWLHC

In assay [2] the target is T2, Collagenase 3 (Homo sapiens, UniProt P45452). Nature of the assay: Inhibition of C-terminal tagged human recombinant MMP13 catalytic domain expressed in Escherichia coli assessed as residual activity at 10 uM using (5-FAM/QX) FRET peptide as substrate by fluorescence assay relative to control. An outline of the steps:
as §1

For assay [3], the target named is T1, Stromelysin-2. Nature of the assay: Inhibition of MMP10 (unknown origin) assessed using (5-FAM/QX) FRET peptide as substrate by fluorescence assay. The method, boiled down:
(§2)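 IC50 from 10 concentrations in 3-fold dilution, starting at 10 μM or 100 μM, with two to six replicates. Run only for compounds leaving under 20% residual activity at 10 μM. Fluorescence read-out of QXL520/5-FAM FRET peptide cleavage in 50 mM HEPES pH 7.5, 10 mM CaCl₂, 0.01% Brij-35 and 0.1 mg/ml BSA. Four-parameter least-squares fit; GM6001 as control.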
Target sequence in this assay (P09238 whole entry): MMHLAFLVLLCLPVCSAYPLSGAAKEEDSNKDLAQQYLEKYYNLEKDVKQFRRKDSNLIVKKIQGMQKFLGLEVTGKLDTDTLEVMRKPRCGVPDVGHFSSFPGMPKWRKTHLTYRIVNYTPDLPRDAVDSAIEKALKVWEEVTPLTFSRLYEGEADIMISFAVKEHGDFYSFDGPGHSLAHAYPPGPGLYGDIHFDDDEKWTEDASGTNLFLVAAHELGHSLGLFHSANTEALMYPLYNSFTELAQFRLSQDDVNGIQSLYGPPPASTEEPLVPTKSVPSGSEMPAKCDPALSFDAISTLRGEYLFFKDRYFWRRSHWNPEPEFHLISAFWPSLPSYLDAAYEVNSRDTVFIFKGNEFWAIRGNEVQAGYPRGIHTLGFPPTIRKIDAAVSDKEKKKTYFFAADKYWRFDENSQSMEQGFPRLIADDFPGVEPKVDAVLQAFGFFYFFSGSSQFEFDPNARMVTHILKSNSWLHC

Assay [4] deals with T2, Collagenase 3. Nature of the assay: Inhibition of C-terminal tagged human recombinant MMP13 catalytic domain expressed in Escherichia coli using (5-FAM/QX) FRET peptide as substrate by fluorescence assay. The method, boiled down: as §2

`COC(=O)CNS(=O)(=O)c1ccc(Cn2cc(C#CC(=O)NCc3ccc(F)c(OC)c3)c(=O)[nH]c2=O)cc1`: the Activity came out at 14.3% in assay [1] and 2.1% in assay [2]. In addition, the IC50 in assay [3] (read-out: IC50) is 485 nM; in assay [3] (read-out: pIC50 (converted)) it was 245 to 437 nM; in assay [4] (read-out: IC50) it was 32 nM; in assay [4] (read-out: pIC50 (converted)), 15.1 to 34.7 nM.

As for `COc1cc(CNC(=O)C#Cc2cn(Cc3ccc(C(=O)N[C@H](CO)C(=O)O)cc3)c(=O)[nH]c2=O)ccc1F`, the results for the Activity in assay [1] and in assay [2] were 77% and 5.6%, respectively.

For the compound `COC(=O)[C@H](C)NC(=O)c1ccc(Cn2cc(C#CC(=O)NCc3ccc(F)c(OC)c3)c(=O)[nH]c2=O)cc1`, the Activity in assay [1] was 15.5%; in assay [2], 2.5%. In addition, the IC50 in assay [3] (read-out: IC50) is 751 nM; in assay [3] (read-out: pIC50 (converted)), 490 to 1070 nM; in assay [4] (read-out: IC50), 149 nM; in assay [4] (read-out: pIC50 (converted)), 102 to 195 nM.

Take `COc1cc(CNC(=O)C#Cc2cn(Cc3ccc(C(=O)N[C@@H](CO)C(=O)O)cc3)c(=O)[nH]c2=O)ccc1F`: the Activity in assay [1] was 10.4%; in assay [2], 0.8%. Besides, the IC50 in assay [3] (read-out: IC50) is 705 nM; in assay [3] (read-out: pIC50 (converted)), 501 to 832 nM; in assay [4] (read-out: IC50) it was 14 nM; in assay [4] (read-out: pIC50 (converted)), 7.76 to 15.1 nM.

In the case of `COc1cc(CNC(=O)C#Cc2cn(Cc3ccc(S(=O)(=O)N4CCOCC4)cc3)c(=O)[nH]c2=O)ccc1F`, the Activity in assay [1] was 15.7%; in assay [2], 1.2%. The IC50 was 1930 nM in assay [3] (read-out: IC50), 759 to 1700 nM in assay [3] (read-out: pIC50 (converted)), 66 nM in assay [4] (read-out: IC50) and 16.2 to 36.3 nM in assay [4] (read-out: pIC50 (converted)).

For the compound `O=C(O)CCCOc1cccc(CNC(=O)C#Cc2cn(Cc3ccc(C(=O)O)cc3)c(=O)[nH]c2=O)c1`, the IC50 in assay [3] (read-out: IC50) worked out at 8400 nM.

With `COc1cc(CNC(=O)C#Cc2cn(Cc3ccc(S(=O)(=O)NC(C)C)cc3)c(=O)[nH]c2=O)ccc1F`, the Activity in assay [1] is 10.2%; in assay [2], 2.2%. For the same compound, the IC50 was 147 nM in assay [3] (read-out: IC50), 67.6 to 141 nM in assay [3] (read-out: pIC50 (converted)), 25 nM in assay [4] (read-out: IC50) and 15.1 to 34.7 nM in assay [4] (read-out: pIC50 (converted)).

Regarding `COc1cc(CNC(=O)C#Cc2cn(Cc3ccc(C(=O)NC(C)C)cc3)c(=O)[nH]c2=O)ccc1F`, the Activity in assay [1] came to 56.6%; in assay [2], 14.2%.

As for `COc1cc(CNC(=O)C#Cc2cn(Cc3ccc(C(=O)NCC(=O)O)cc3)c(=O)[nH]c2=O)ccc1F`, the Activity in assay [1] came out at 68.6%; in assay [2], 5.1%.

Take `COc1cc(CNC(=O)C#Cc2cn(Cc3ccc(C(=O)NC(C)(C)C)cc3)c(=O)[nH]c2=O)ccc1F`: the Activity in assay [1] was determined as 55.7%; in assay [2], 13.3%.

In the case of `COC(=O)[C@H](CO)NC(=O)c1ccc(Cn2cc(C#CC(=O)NCc3ccc(F)c(OC)c3)c(=O)[nH]c2=O)cc1`, the Activity in assay [1] was found to be 21.9%; in assay [2], 3.9%.

Consider `COc1cc(CNC(=O)C#Cc2cn(Cc3ccc(C(=O)NCCO)cc3)c(=O)[nH]c2=O)ccc1F`, for which the Activity came to 14.2% in assay [1] and 2.6% in assay [2]. Moreover, the IC50 was 347 nM in assay [3] (read-out: IC50), 275 to 398 nM in assay [3] (read-out: pIC50 (converted)), 58 nM in assay [4] (read-out: IC50) and 44.7 to 72.4 nM in assay [4] (read-out: pIC50 (converted)).

For `COC(=O)c1ccc(Cn2cc(C#CC(=O)NCc3ccc(F)c(OC)c3)c(=O)[nH]c2=O)cc1`, the figures for the Activity in assay [1] and in assay [2] were 18% and 4.6%, respectively. In addition, the IC50 in assay [3] (read-out: IC50) is 506 nM; in assay [3] (read-out: pIC50 (converted)) it was 457 to 562 nM; in assay [4] (read-out: IC50) it was 128 nM; in assay [4] (read-out: pIC50 (converted)) it was 100 to 158 nM.

On to `CNC(=O)c1ccc(Cn2cc(C#CC(=O)NCc3ccc(F)c(OC)c3)c(=O)[nH]c2=O)cc1`, for which the Activity was 15.4% in assay [1] and 7.5% in assay [2]. Also, the IC50 in assay [3] (read-out: IC50) was 635 nM; in assay [3] (read-out: pIC50 (converted)), 479 to 832 nM; in assay [4] (read-out: IC50) it was 86 nM; in assay [4] (read-out: pIC50 (converted)), 67.6 to 112 nM.

Take `COc1cc(CNC(=O)C#Cc2cn(Cc3ccc(C(=O)N(C)C)cc3)c(=O)[nH]c2=O)ccc1F`: the Activity was determined as 7.1% in assay [1] and 1.4% in assay [2]. The IC50 in assay [3] (read-out: IC50) is 243 nM; in assay [3] (read-out: pIC50 (converted)), 186 to 589 nM; in assay [4] (read-out: IC50), 89 nM; in assay [4] (read-out: pIC50 (converted)) it was 70.8 to 110 nM.

Consider `COc1cc(CNC(=O)C#Cc2cn(Cc3ccc(S(N)(=O)=O)cc3)c(=O)[nH]c2=O)ccc1F`, for which the results for the Activity in assay [1] and in assay [2] were 19.1% and 3.9%, respectively. Further, the IC50 in assay [3] (read-out: IC50) was 7380 nM; in assay [3] (read-out: pIC50 (converted)) it was 4790 to 18200 nM; in assay [4] (read-out: IC50) it was 258 nM; in assay [4] (read-out: pIC50 (converted)) it was 204 to 324 nM.

As for `COc1cc(CNC(=O)C#Cc2cn(Cc3ccc(C(=O)N[C@H](C)C(=O)O)cc3)c(=O)[nH]c2=O)ccc1F`, the results for the Activity in assay [1] and in assay [2] were 26.6% and 0.4%, respectively.

For `COC(=O)CNC(=O)c1ccc(Cn2cc(C#CC(=O)NCc3ccc(F)c(OC)c3)c(=O)[nH]c2=O)cc1`, the Activity in assay [1] came out at 52.8%; in assay [2], 12.2%.

As for `COc1cc(CNC(=O)C#Cc2cn(Cc3ccc(C(=O)N[C@@H](C)C(=O)O)cc3)c(=O)[nH]c2=O)ccc1F`, the Activity in assay [1] came out at 28.5%; in assay [2], 0.8%.

`CNS(=O)(=O)c1ccc(Cn2cc(C#CC(=O)NCc3ccc(F)c(OC)c3)c(=O)[nH]c2=O)cc1`: the Activity is 12.8% in assay [1] and 1.8% in assay [2]. For the same compound, the IC50 is 531 nM in assay [3] (read-out: IC50), 407 to 676 nM in assay [3] (read-out: pIC50 (converted)), 35 nM in assay [4] (read-out: IC50) and 25.7 to 40.7 nM in assay [4] (read-out: pIC50 (converted)).

Consider `COc1cc(CNC(=O)C#Cc2cn(Cc3ccc(C(=O)NC4CC4)cc3)c(=O)[nH]c2=O)ccc1F`, for which the Activity is 30.8% in assay [1] and 5.9% in assay [2].

As for `COc1cc(CNC(=O)C#Cc2cn(Cc3ccc(S(=O)(=O)N(C)C)cc3)c(=O)[nH]c2=O)ccc1F`, the Activity in assay [1] came out at 47.9%; in assay [2], 5.8%.

As to `COc1cccc(CNC(=O)c2nc3scc(COCc4ccc(C(=O)O)cc4)c3c(=O)[nH]2)c1` [T-26c], the IC50 is 358 nM in assay [3] (read-out: IC50), 309 to 407 nM in assay [3] (read-out: pIC50 (converted)), 0.19 nM in assay [4] (read-out: IC50) and 0.138 to 0.275 nM in assay [4] (read-out: pIC50 (converted)).

As for `COc1cc(CNC(=O)C#Cc2cn(Cc3ccc(S(=O)(=O)NC4CC4)cc3)c(=O)[nH]c2=O)ccc1F`, the Activity in assay [1] turned out to be 19.6%; in assay [2], 2.2%. For the same compound, the IC50 in assay [3] (read-out: IC50) is 110 nM; in assay [3] (read-out: pIC50 (converted)) it was 67.6 to 112 nM; in assay [4] (read-out: IC50) it was 14 nM; in assay [4] (read-out: pIC50 (converted)), 10.2 to 11.7 nM.

As to `COC(=O)[C@H]1CCCN1C(=O)c1ccc(Cn2cc(C#CC(=O)NCc3ccc(F)c(OC)c3)c(=O)[nH]c2=O)cc1`, the Activity in assay [1] came to 17.5%; in assay [2], 1.8%. Moreover, the IC50 in assay [3] (read-out: IC50) was 2050 nM; in assay [3] (read-out: pIC50 (converted)) it was 1260 to 4900 nM; in assay [4] (read-out: IC50), 175 nM; in assay [4] (read-out: pIC50 (converted)), 209 to 219 nM.

On to `COc1cc(CNC(=O)C#Cc2cn(Cc3ccc(S(=O)(=O)NC(C)(C)C)cc3)c(=O)[nH]c2=O)ccc1F`, for which the Activity in assay [1] was determined as 6.9%; in assay [2] it was 1.7%. The IC50 in assay [3] (read-out: IC50) is 131 nM; in assay [3] (read-out: pIC50 (converted)) it was 51.3 to 141 nM; in assay [4] (read-out: IC50) it was 26 nM; in assay [4] (read-out: pIC50 (converted)), 12 to 20.9 nM.

With `COc1cc(CNC(=O)C#Cc2cn(Cc3ccc(C(N)=O)cc3)c(=O)[nH]c2=O)ccc1F`, the Activity in assay [1] came out at 13.9%; in assay [2] it was 4.4%. In addition, the IC50 in assay [3] (read-out: IC50) is 1210 nM; in assay [3] (read-out: pIC50 (converted)), 4790 to 18200 nM; in assay [4] (read-out: IC50), 111 nM; in assay [4] (read-out: pIC50 (converted)), 77.6 to 162 nM.

In the case of `COc1cc(CNC(=O)C#Cc2cn(Cc3ccc(C(=O)N4CCC[C@@H]4C(=O)O)cc3)c(=O)[nH]c2=O)ccc1F`, the Activity in assay [1] was 68.9%; in assay [2], 1.9%.
